Data on 27 molecules can be found in ChEMBL document CHEMBL4011653, “Design, Synthesis, and Evaluation of Novel Prodrugs of Transition State Inhibitors of Norovirus 3CL Protease” (J Med Chem, 2017).

pEC50, pIC50: −log10 of the molar value.

The nature of data set [1]: Selectivity index, ratio of CC50 for human HeLa cells to EC50 for norovirus.
For another data set, the system named is Norovirus. As to the kind of experiment: Antiviral activity against Norovirus infected in human HG23 cells assessed as inhibition of viral replication after 48 hrs by quantitative RT-PCR method. The following applies: HG23, 48 h. The class given is functional, cell-based.
Data set [2] is described as follows: Protein binding in human serum at 25 to 100 uM after 4 hrs by LC-MS method. The format is ADME, cell-free. The following applies: read-out: PB (converted).
The subject of another data set is HeLa. Description: Cytotoxicity against human HeLa cells assessed as cell viability after 72 hrs by MTT assay. The class given is functional.
A short description of data set [3]: Metabolic stability of human liver microsomes assessed as amount of parent compound remaining at 25 to 100 uM after 1 hr in the presence of NADPH by LC-MS method. The class given is ADME, microsome. Conditions: read-out: Stability. In a few lines: (§1)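 Compound at 25 or 100 μM was incubated with mouse or human liver microsomes plus NADPH for 1 h at 37 °C. The remaining aldehyde form was quantified by LC/MS.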

A short description of data set [4]: Metabolic stability of mouse liver microsomes assessed as amount of parent compound remaining at 25 to 100 uM after 1 hr in the presence of NADPH by LC-MS method. The format is ADME, microsome. Conditions: read-out: Stability. A digest of the protocol: as §1
Data set [5] is described as follows: Inhibition of Norovirus 3CL protease using Edans-DFHLQ/GP-Dabcyl as substrate after 30 mins by FRET assay. In a few lines:
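Norovirus 3CL protease was preincubated with serial compound dilutions up to 100 μM, or DMSO, for 30 min at 37 °C. Edans-DFHLQ/GP-Dabcyl substrate was then added. Buffer was 20 mM HEPES pH 8, 200 mM NaCl, 0.4 mM EDTA, 60% glycerol and 6 mM DTT. Fluorescence (ex 360/em 460 nm) was read for 1 h, minus the no-protease background. IC50 came from variable-slope curve fits.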

Data set [6] is described as follows: Protein binding in mouse serum at 25 to 100 uM after 4 hrs by LC-MS method. The class given is ADME, cell-free. Conditions: read-out: PB (converted).
Data set [7] can be described thus: Metabolic stability in mouse serum assessed as amount of parent compound remaining at 25 to 100 uM at 37 degC after 1 hr by LC-MS analysis. The format is ADME, cell-free. Conditions: read-out: Stability.
Data set [8] in a line: Metabolic stability in human serum assessed as amount of parent compound remaining at 25 to 100 uM at 37 degC after 1 hr by LC-MS analysis. The format is ADME, cell-free. The following applies: read-out: Stability.
For a further data set, the system named is Serum. Description: Prodrug activation in human serum assessed as 3-chlorobenzyl (S)-3-cyclohexyl-1-oxo-1-((S)-1-oxo-3-((S)-2-oxopyrrolidin-3-yl)propan-2-ylamino)propan-2-ylcarbamate formation by measuring parent compound half life at 25 to 100 uM by LC-MS method. The format is ADME, cell-free.
Data set [9] is described as follows: Prodrug activation in human HG23 cells assessed as 3-chlorobenzyl (S)-3-cyclohexyl-1-oxo-1-((S)-1-oxo-3-((S)-2-oxopyrrolidin-3-yl)propan-2-ylamino)propan-2-ylcarbamate formation by LC-MS method. The class given is ADME, cell-based.

`O=C[C@H](C[C@@H]1CCNC1=O)NC(=O)[C@H](CC1CCCCC1)NC(=O)OCc1cccc(Cl)c1`: in data set [1], the selectivity ratio turned out to be 2800. The pEC50 in the data set with Norovirus is 7.70. The fraction unbound at 4 h, up to 100 µM in data set [2] and in data set [6] was 0.02 each time. The 50% cytotoxic concentration (CC50) with HeLa stood at 56100 nM. The values for the remaining at 1 h, up to 100 µM in [3] and in data set [4] were 63% and 40%, respectively. The molecule further showed a pIC50 in data set [5] of 7.00.

Regarding `O=C(N[C@@H](CC1CCCCC1)C(=O)N[C@@H](C[C@@H]1CCNC1=O)C(O)S(=O)(=O)O)OCc1cccc(Cl)c1` (some centres undefined), the selectivity ratio in [1] was determined as 2480. Also, in the data set with Norovirus, the pEC50 was 7.70. Besides, the fraction unbound at 4 h, up to 100 µM in data set [2] was 0.04; in [6] it was 0.03. Also, the CC50 in the data set with HeLa was 49600 nM. The remaining at 1 h, up to 100 µM in data set [3] turned out to be 54%; in data set [7], 0%; in data set [8], 0%; in data set [4], 35%. Besides, the negative logarithm of the IC50 (pIC50) in [5] was 7.00.

For the molecule `CC(C)C[C@H](NC(=O)OCc1ccccc1)C(=O)N[C@@H](C[C@@H]1CCNC1=O)C(O)S(=O)(=O)O` (some centres undefined), the selectivity ratio in [1] was greater than 667. In addition, the pEC50 in the data set on Norovirus was 6.52. The fraction unbound at 4 h, up to 100 µM in data set [2] is 0.35; in data set [6] it was 0.29. Also, in the data set with HeLa, the CC50 was greater than 200000 nM. In addition, the remaining at 1 h, up to 100 µM stood at 92% in data set [3], 18% in [7], 2% in data set [8] and 82% in data set [4]. In data set [5], the pIC50 is 6.10.

Turning to `CCCC(=O)OC([C@H](C[C@@H]1CCNC1=O)NC(=O)[C@H](CC(C)C)NC(=O)OCc1ccccc1)S(=O)(=O)O` (some centres undefined), the pEC50 in the data set with Norovirus is 5.89. The pIC50 in [5] was 5.43.

For the molecule `COC(=O)C(NC(=O)OC([C@H](C[C@@H]1CCNC1=O)NC(=O)[C@H](CC1CCCCC1)NC(=O)OCc1cccc(Cl)c1)S(=O)(=O)O)C(C)C` (some centres undefined), in the data set with Norovirus, the pEC50 is 7.40. Also, in [5], the negative logarithm of the IC50 (pIC50) was 6.30.

As for `COC(=O)C(C)NC(=O)OC([C@H](C[C@@H]1CCNC1=O)NC(=O)[C@H](CC1CCCCC1)NC(=O)OCc1cccc(Cl)c1)S(=O)(=O)O` (some centres undefined), the pEC50 in the data set on Norovirus was 7.60. Besides, in data set [5], the pIC50 is 6.10.

For the molecule `CCCCCCCC(=O)OC([C@H](C[C@@H]1CCNC1=O)NC(=O)[C@H](CC1CCCCC1)NC(=O)OCc1cccc(Cl)c1)S(=O)(=O)O` (some centres undefined), the pEC50 in the data set on Norovirus is 7.52. The same molecule gave a pIC50 in data set [5] of 6.05.

With `CCCCCC(=O)OC([C@H](C[C@@H]1CCNC1=O)NC(=O)[C@H](CC(C)C)NC(=O)OCc1ccccc1)S(=O)(=O)O` (some centres undefined), the pEC50 in the data set with Norovirus is 6.52. Also, the pIC50 in data set [5] was 5.55.

Regarding `COC(=O)C(C)NC(=O)OC([C@H](C[C@@H]1CCNC1=O)NC(=O)[C@H](CC(C)C)NC(=O)OCc1ccccc1)S(=O)(=O)O` (some centres undefined), the pEC50 with Norovirus is 6.52. The molecule further showed a pIC50 in data set [5] of 5.74.

For `CCCCCCOC(=O)OC([C@H](C[C@@H]1CCNC1=O)NC(=O)[C@H](CC1CCCCC1)NC(=O)OCc1cccc(Cl)c1)S(=O)(=O)O` (some centres undefined), in the data set with Norovirus, the pEC50 was 7.60. This molecule showed a negative logarithm of the IC50 (pIC50) in data set [5] of 6.10.

`CCC(=O)OC([C@H](C[C@@H]1CCNC1=O)NC(=O)[C@H](CC1CCCCC1)NC(=O)OCc1cccc(Cl)c1)S(=O)(=O)[O-].[Na+]` (some centres undefined): the selectivity ratio in [1] was 4480. The pEC50 with Norovirus is 7.60. In addition, in the data set with HeLa, the CC50 was 112000 nM. The t1/2 in the data set with Serum was determined as 25 min. In addition, the remaining at 1 h, up to 100 µM in data set [3] stood at 11%; in data set [7] it was 0%; in data set [8], 52%; in data set [4] it was 17%. Moreover, in [5], the pIC50 is 7.00.

Take `CC(C)C[C@H](NC(=O)OCc1ccccc1)C(=O)N[C@@H](C[C@@H]1CCNC1=O)C(OC(=O)c1ccccc1)S(=O)(=O)O` (some centres undefined): the pEC50 in the data set with Norovirus was 6.10. Further, in data set [5], the pIC50 is 5.14.

As for `CC(=O)OC([C@H](C[C@@H]1CCNC1=O)NC(=O)[C@H](CC1CCCCC1)NC(=O)OCc1ccccc1)S(=O)(=O)O` (some centres undefined), the negative logarithm of the EC50 (pEC50) in the data set with Norovirus is 6.70. The same molecule showed a negative-log IC50 (pIC50) in [5] of 5.12.

Take `CCC(=O)OC([C@H](C[C@@H]1CCNC1=O)NC(=O)[C@H](CC(C)C)NC(=O)OCc1ccccc1)S(=O)(=O)O` (some centres undefined): the pEC50 with Norovirus is 6.15. The pIC50 in data set [5] is 5.12.

Turning to `COC(=O)C(NC(=O)OC([C@H](C[C@@H]1CCNC1=O)NC(=O)[C@H](CC(C)C)NC(=O)OCc1ccccc1)S(=O)(=O)O)C(C)C` (some centres undefined), the pEC50 with Norovirus is 6.40. The same molecule showed a negative logarithm of the IC50 (pIC50) in data set [5] of 5.60.

On to `CC(C)C[C@H](NC(=O)OCc1ccccc1)C(=O)N[C@@H](C[C@@H]1CCNC1=O)C(OC(=O)C(C)C)S(=O)(=O)O` (some centres undefined), for which, in the data set on Norovirus, the pEC50 is 6.52. In [5], this molecule gave a pIC50 of 5.46.

For the molecule `COC(=O)C(C)NC(=O)OC([C@H](C[C@@H]1CCNC1=O)NC(=O)[C@H](CC1CCCCC1)NC(=O)OCc1ccccc1)S(=O)(=O)O` (some centres undefined), the pEC50 in the data set on Norovirus is 6.70. Besides, the pIC50 in data set [5] was 4.99.

`CC(C)C(=O)OC([C@H](C[C@@H]1CCNC1=O)NC(=O)[C@H](CC1CCCCC1)NC(=O)OCc1cccc(Cl)c1)S(=O)(=O)O` (some centres undefined): in the data set on Norovirus, the pEC50 was 7.52. The same molecule showed a pIC50 in data set [5] of 6.52.

Consider `CCCCC(=O)OC([C@H](C[C@@H]1CCNC1=O)NC(=O)[C@H](CC(C)C)NC(=O)OCc1ccccc1)S(=O)(=O)O` (some centres undefined), for which, in the data set on Norovirus, the pEC50 was 5.85. In data set [5], this molecule had a pIC50 of 5.46.

On to `COC(=O)CNC(=O)OC([C@H](C[C@@H]1CCNC1=O)NC(=O)[C@H](CC(C)C)NC(=O)OCc1ccccc1)S(=O)(=O)O` (some centres undefined), for which, in the data set on Norovirus, the pEC50 was 6.40. The negative-log IC50 (pIC50) in [5] is 5.51.

Take `CCCCCC(=O)OC([C@H](C[C@@H]1CCNC1=O)NC(=O)[C@H](CC1CCCCC1)NC(=O)OCc1cccc(Cl)c1)S(=O)(=O)O` (some centres undefined): the selectivity ratio in data set [1] came to 5470. The pEC50 in the data set with Norovirus was 7.82. In addition, the CC50 in the data set with HeLa was determined as 82000 nM. The remaining at 1 h, up to 100 µM in data set [3] was determined as 76%; in data set [7], 60%; in data set [8], 103%; in data set [4] it was 38%. In [5], this molecule showed a pIC50 of 7.00.

In the case of `CCCCCCCC(=O)OC([C@H](C[C@@H]1CCNC1=O)NC(=O)[C@H](CC(C)C)NC(=O)OCc1ccccc1)S(=O)(=O)O` (some centres undefined), the pEC50 in the data set on Norovirus was 6.30. For the same molecule, the pIC50 in data set [5] is 5.52.

Consider `CC(=O)OC([C@H](C[C@@H]1CCNC1=O)NC(=O)[C@H](CC(C)C)NC(=O)OCc1ccccc1)S(=O)(=O)O` (some centres undefined), for which the pEC50 in the data set with Norovirus is 6.22. For the same molecule, the pIC50 in [5] is 4.98.

Consider `CC(=O)OC([C@H](C[C@@H]1CCNC1=O)NC(=O)[C@H](CC1CCCCC1)NC(=O)OCc1cccc(Cl)c1)S(=O)(=O)[O-].[Na+]` (some centres undefined), for which the selectivity ratio in [1] is greater than 6670. Further, the pEC50 in the data set with Norovirus is 7.52. Further, in the data set with HeLa, the CC50 is greater than 200000 nM. In addition, the t1/2 with Serum is on record as 25 min. Moreover, the remaining at 1 h, up to 100 µM in [3] was 17%; in data set [7], 0%; in data set [8], 56%; in data set [4], 14%. The Drug metabolism entry in data set [9] was “Metabolite_Detected”. Moreover, in data set [5], the pIC50 is 7.10.

Take `O=C(N[C@@H](CC1CCCCC1)C(=O)N[C@@H](C[C@@H]1CCNC1=O)C(OC(=O)C1CCCCC1)S(=O)(=O)O)OCc1cccc(Cl)c1` (some centres undefined): in the data set on Norovirus, the pEC50 was 7.70. The molecule further showed a pIC50 in data set [5] of 6.40.

On to `COc1ccc(CCN(C)CCCC(C#N)(c2ccc(OC)c(OC)c2)C(C)C)cc1OC` (centres undefined), for which the values for the remaining at 1 h, up to 100 µM in data set [3] and in data set [4] were 41% and 30%, respectively.

Regarding `CC(=O)CC(c1ccccc1)c1c(O)c2ccccc2oc1=O` (centres undefined) [WARFARIN], the values for the fraction unbound at 4 h, up to 100 µM in data set [2] and in [6] were 0.01 and 0.04, respectively. Further, the remaining at 1 h, up to 100 µM in data set [3] is 95%; in data set [4], 99.6%.
